The ED50 is the midpoint of the dose-response relation. The term IC50 denotes the point on the concentration scale where inhibition reaches its midpoint. Read a high IC50 as lower potency. As a reminder, the Tm is the temperature at which the thermal transition is half complete.

Data set [1] concerns Mus musculus. The data set can be described thus: Reduction in PTEN mRNA expression in ip dosed BALB/c mouse liver administered twice a week for 3 weeks measured after 72 hrs of last dose by RT-PCR analysis. The class given is functional. In outline: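 Male Balb/c mice, 6-week-old, ASO in PBS ip twice weekly for 3 weeks, four dose levels. Killed 72 h after last dose. Liver homogenized in guanidine isothiocyanate buffer, RNA column-purified. PTEN RNA by fluorescence qRT-PCR, normalized to cyclophilin A. Errors are SD.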

The subject of data set [2] is Mus musculus. The data set can be described thus: Toxicity in BALB/c mouse assessed as effect on body weight at 0.5 to 14.8 mg/kg, ip administered twice a week for 3 weeks measured after 72 hrs of last dose. The class given is organism-based. Also noted: dose 0.5-14.8 mg/kg, route intraperitoneal. The following applies: in vivo. Put shortly:
(§1)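 Male Balb/c mice, ip ASO in PBS twice weekly for 3 weeks at four dose levels. Body weight recorded before each dose. Killed 3 days after last dose. Organ weights normalized to body weight, expressed relative to the saline-treated group.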

Data set [3] in a line: Reduction in PTEN mRNA expression in mouse bEND.3 cells after 24 hrs by qRT-PCR analysis. The class given is functional, cell-based. The following applies: for IC50: BEND3, 24 h. In outline: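 bEnd.3 cells in DMEM/10% FBS, seeded at 1 × 10^4 cells/well the day before. Transfected 4 h at 37 °C with Lipofectin 3 μg/mL in OptiMEM, eight 1:2 dilutions (40 nM to 312.5 pM), then refed with complete medium for 24 h. PTEN RNA by qRT-PCR, normalized to cyclophilin A, as % untreated control. Triplicate plates. IC50 from sigmoidal fit, top 100%, bottom 0%.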
For orientation: In qPCR the cycle at which signal appears reflects the starting amount.

Data set [4] deals with Mus musculus. Kind of data set: Hepatotoxicity in BALB/c mouse assessed as liver ALT level at 0.5 to 14.8 mg/kg, ip administered twice a week for 3 weeks measured after 72 hrs of last dose. The class given is toxicity, organism-based. Also noted: dose 0.5-14.8 mg/kg, route intraperitoneal. The following applies: in vivo. Put shortly: (§2)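 Male 6-week-old Balb/c mice dosed ip in PBS twice weekly for 3 weeks: 0.7–23 mg/kg (four levels) or 0.5–14.6/14.8 mg/kg. Killed 72 h after final dose. Plasma from cardiac-puncture blood, ALT on clinical bioanalyzer. Errors are SD.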

Data set [5] has as its system Mus musculus. Kind of data set: Toxicity in BALB/c mouse assessed as effect on kidney weight at 0.5 to 14.8 mg/kg, ip administered twice a week for 3 weeks measured after 72 hrs of last dose. Also noted: dose 0.5-14.8 mg/kg, route intraperitoneal. The class given is organism-based. The note with it: in vivo. In outline:
as §1

The subject of data set [6] is Mus musculus. The data set can be described thus: Reduction in PTEN mRNA expression in BALB/c mouse liver at 37 mg/kg, ip administered once a week for 3 weeks measured after 72 hrs of last dose by RT-PCR analysis. The class given is functional, organism-based. On the set-up: dose 37 mg/kg.
For data set [7], the system named is Mus musculus. The data set can be described thus: Toxicity in BALB/c mouse assessed as increase in spleen weight at 0.5 to 14.8 mg/kg, ip administered twice a week for 3 weeks measured after 72 hrs of last dose. The class given is organism-based. Also noted: dose 0.5-14.8 mg/kg, route intraperitoneal. The following applies: in vivo. In outline: as §1
The subject of the next data set is Nucleic Acid. Kind of data set: Binding affinity to mouse PTEN mRNA assessed as melting temperature at 4 uM by thermal denaturation assay. The class given is nucleic-acid assay. Put shortly:
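Duplex with complementary length-matched RNA; UV absorbance versus temperature curves in 100 mM Na+, 10 mM phosphate, 0.1 mM EDTA, 4 μM each strand. Tm is the average of two experiments.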

For data set [8], the system named is Mus musculus. Kind of data set: Toxicity in BALB/c mouse assessed as effect on liver weight at 0.5 to 14.8 mg/kg, ip administered twice a week for 3 weeks measured after 72 hrs of last dose. The class given is organism-based. Also noted: dose 0.5-14.8 mg/kg, route intraperitoneal. The note with it: in vivo. In outline: as §1
The subject of data set [9] is Mus musculus. The data set can be described thus: Toxicity in BALB/c mouse assessed as increase in liver weight at 0.5 to 14.6 mg/kg, ip administered twice a week for 3 weeks measured after 72 hrs of last dose. The class given is organism-based. Also noted: dose 0.5-14.6 mg/kg, route intraperitoneal. The note with it: in vivo. Put shortly: as §1
For another data set, the system named is Liver. The data set can be described thus: Drug level in BALB/c mouse liver assessed per gram of tissue at 37 mg/kg, ip administered once a week for 3 weeks measured after 72 hrs of last dose. Also noted: dose 37 mg/kg, route intraperitoneal. The class given is ADME, organism-based. The following applies: in vivo.
Data set [10] has as its system Mus musculus. Kind of data set: Hepatotoxicity in BALB/c mouse assessed as increase in liver ALT level at 0.5 to 14.6 mg/kg, ip administered twice a week for 3 weeks measured after 72 hrs of last dose. The class given is toxicity, organism-based. Also noted: dose 0.5-14.6 mg/kg, route intraperitoneal. The following applies: in vivo. In outline: as §2
Data set [11] concerns Mus musculus. Kind of data set: Toxicity in BALB/c mouse assessed as effect on body weight at 0.5 to 14.6 mg/kg, ip administered twice a week for 3 weeks measured after 72 hrs of last dose. Also noted: dose 0.5-14.6 mg/kg, route intraperitoneal. The following applies: in vivo. The class given is organism-based. In outline:
as §1

The structures appear in SMILES notation. Activity calls are given as the source filed them. No cut-off for these calls is given here.

As to `Cc1cn([C@@H]2O[C@]3(CO)CN(C)O[C@@H]2[C@@H]3OP(O)(=S)OC[C@]23CN(C)O[C@@H]([C@H](n4cc(C)c(=O)[nH]c4=O)O2)[C@@H]3OP(O)(=S)OC[C@H]2O[C@@H](n3cc(C)c(=O)[nH]c3=O)C[C@@H]2OP(O)(=S)OC[C@H]2O[C@@H](n3cnc4c(N)ncnc43)[C@H](O)[C@@H]2OP(O)(=S)OC[C@H]2O[C@@H](n3cnc4c(=O)[nH]c(N)nc43)[C@H](O)[C@@H]2OP(O)(=S)OC[C@H]2O[C@@H](n3ccc(N)nc3=O)[C@H](O)[C@@H]2OP(O)(=S)OC[C@H]2O[C@@H](n3cnc4c(N)ncnc43)[C@H](O)[C@@H]2OP(O)(=S)OC[C@H]2O[C@@H](n3ccc(N)nc3=O)[C@H](O)[C@@H]2OP(O)(=S)OC[C@H]2O[C@@H](n3cc(C)c(=O)[nH]c3=O)C[C@@H]2OP(O)(=S)OC[C@H]2O[C@@H](n3cnc4c(=O)[nH]c(N)nc43)[C@H](O)[C@@H]2OP(O)(=S)OC[C@H]2O[C@@H](n3cnc4c(=O)[nH]c(N)nc43)[C@H](O)[C@@H]2OP(O)(=S)OC[C@H]2O[C@@H](n3ccc(N)nc3=O)[C@H](O)[C@@H]2OP(O)(=S)OC[C@]23CN(C)O[C@@H]([C@H](n4cc(C)c(N)nc4=O)O2)[C@@H]3OP(O)(=S)OC[C@]23CN(C)O[C@@H]([C@H](n4cc(C)c(=O)[nH]c4=O)O2)[C@@H]3O)c(=O)nc1N` (some centres not stated), the Activity entry was “Dose-dependent effect” in the data set with Mus musculus [1]; “Non-toxic” in the data set on Mus musculus [2]; “Dose-dependent effect” in [3]; “Non-toxic” in the data set with Mus musculus [4]; “Non-toxic” in the data set with Mus musculus [5]; “Toxic” with Mus musculus [7]. For the same compound, in the data set with Mus musculus [8], the Activity entry is given as “Non-toxic”. For the same compound, the ED50 with Mus musculus [1] came to 6 mg/kg. This compound yielded an IC50 in data set [3] of 2.5 nM. In the data set with Mus musculus [6], the result was Active. The Tm in the data set on Nucleic Acid is 58.6 °C.

For `Cc1cn([C@@H]2O[C@]3(CO)CO[C@@H]2[C@@H]3OP(O)(=S)OC[C@]23CC([C@H](n4cc(C)c(=O)[nH]c4=O)O2)[C@@H]3OP(O)(=S)OC[C@H]2O[C@@H](n3cc(C)c(=O)[nH]c3=O)C[C@@H]2OP(O)(=S)OC[C@H]2O[C@@H](n3cnc4c(N)ncnc43)[C@H](O)[C@@H]2OP(O)(=S)OC[C@H]2O[C@@H](n3cnc4c(=O)[nH]c(N)nc43)[C@H](O)[C@@H]2OP(O)(=S)OC[C@H]2O[C@@H](n3ccc(N)nc3=O)[C@H](O)[C@@H]2OP(O)(=S)OC[C@H]2O[C@@H](n3cnc4c(N)ncnc43)[C@H](O)[C@@H]2OP(O)(=S)OC[C@H]2O[C@@H](n3ccc(N)nc3=O)[C@H](O)[C@@H]2OP(O)(=S)OC[C@H]2O[C@@H](n3cc(C)c(=O)[nH]c3=O)C[C@@H]2OP(O)(=S)OC[C@H]2O[C@@H](n3cnc4c(=O)[nH]c(N)nc43)[C@H](O)[C@@H]2OP(O)(=S)OC[C@H]2O[C@@H](n3cnc4c(=O)[nH]c(N)nc43)[C@H](O)[C@@H]2OP(O)(=S)OC[C@H]2O[C@@H](n3ccc(N)nc3=O)[C@H](O)[C@@H]2OP(O)(=S)OC[C@]23CO[C@@H]([C@H](n4cc(C)c(N)nc4=O)O2)[C@@H]3OP(O)(=S)OC[C@]23CC([C@H](n4cc(C)c(=O)[nH]c4=O)O2)[C@@H]3O)c(=O)nc1N` (some centres not stated), the Activity entry with Mus musculus [9], in the data set on Mus musculus [10] and with Mus musculus [11] was “Toxic” each time. In addition, the ED50 with Mus musculus [1] worked out at 3 mg/kg. Also, the Drug uptake in the data set on Liver turned out to be 30 µg/g. Also, in [3], the IC50 amounted to 1.3 nM.

The record behind these values is ChEMBL document CHEMBL1156266, “Antisense oligonucleotides containing conformationally constrained 2',4'-(N-methoxy)aminomethylene and 2',4'-aminooxymethylene and 2'-O,4'-C-aminomethylene bridged nucleoside analogues show improved potency in animal models” (J Med Chem, 2010).
